Data set [1] deals with Pseudomonas putida. In words: Antibacterial activity against ampicillin-resistant Pseudomonas putida MTCC 1072 at 64 mg/ml after 16 hrs by disk diffusion test. Type of data set: functional. Also on record: dose or concentration left out as unconfirmed. Conditions: MTCC 1072, 16 h, read-out: IZ.
In data set [2] the test system is Staphylococcus aureus. The data set can be described thus: Antibacterial activity against Staphylococcus aureus MTCC 1144 after 12 to 16 hrs by turbidity assay. Type of data set: functional. In outline:
(§1)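 Broth dilution MIC in LB broth. Tubes inoculated, incubated 12–16 h and scored by eye for turbidity (growth) versus clear (no growth).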

Data set [3] has as its system Staphylococcus aureus. In words: Antibacterial activity against Staphylococcus aureus MTCC 1144 at 64 mg/ml after 16 hrs by disk diffusion test. Conditions: MTCC 1144, 16 h, read-out: IZ. It counts as functional. In outline:
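Disk diffusion (zone of inhibition). Bacterial isolate spread evenly over an agar plate. A filter disk carrying a known amount of compound was placed on the surface and the compound left to diffuse. The inhibition zone in the lawn was read after 16 h incubation.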
Background: Agar diffusion results depend on both activity and mobility in agar.

Data set [4] has as its system Pseudomonas putida. The data set can be described thus: Antibacterial activity against ampicillin-resistant Pseudomonas putida MTCC 1072 after 12 to 16 hrs by turbidity assay. It counts as functional. The gist of the method:
as §1

Data set [5] has as its system Pseudomonas putida. The data set can be described thus: Antibacterial activity against ampicillin-resistant Pseudomonas putida MTCC 1072 at 128 mg/ml after 16 hrs by disk diffusion test. Type of data set: functional. Also on record: dose or concentration left out as unconfirmed. Conditions: MTCC 1072, 16 h, read-out: IZ.
Data set [6] deals with Escherichia coli. The data set can be described thus: Antibacterial activity against Escherichia coli MTCC 41 after 12 to 16 hrs by turbidity assay. Type of data set: functional. The gist of the method: as §1
Data set [7] has as its system Escherichia coli. The data set can be described thus: Antibacterial activity against Escherichia coli MTCC 41 at 64 mg/ml after 16 hrs by disk diffusion test. It counts as functional. Set-up: dose or concentration left out as unconfirmed. To be noted: MTCC 41, 16 h, read-out: IZ.
In data set [8] the test system is Staphylococcus aureus. In words: Antibacterial activity against Staphylococcus aureus MTCC 1144 at 128 mg/ml after 16 hrs by disk diffusion test. Type of data set: functional. Also on record: dose or concentration left out as unconfirmed. To be noted: MTCC 1144, 16 h, read-out: IZ.
Data set [9] has as its system Escherichia coli. In words: Antibacterial activity against Escherichia coli MTCC 41 at 128 mg/ml after 16 hrs by disk diffusion test. It counts as functional. Also on record: dose or concentration left out as unconfirmed. Conditions: MTCC 41, 16 h, read-out: IZ.
The subject of data set [10] is Human immunodeficiency virus 1. The data set can be described thus: Antiviral activity against HIV1 infected in human CEM cells assessed as protection against virus-induced cytopathic effect after 6 days by XTT assay. Type of data set: functional, organism-based. To be noted: Human immunodeficiency virus 1, CCRF-CEM, 144 h. In outline:
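CEM T4 lymphocytes received serially diluted compounds (DMSO stock diluted 1:100 in medium, 1:200 final dilution), then HIV-1. Incubated 6 days at 37 °C, 5% CO2. Formazan read spectrophotometrically after XTT, with microscopic check for viable cells. EC50 is the concentration giving 50% protection against the HIV cytopathic effect. AZT-treated wells served as positive control.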
In general terms: Protection from cytopathic effect is a common read-out in antiviral testing.

Another data set deals with CCRF-CEM. The data set can be described thus: Cytotoxicity against […] human CEM cells after 6 days by XTT assay. It counts as cell-based. Conditions: 144 h. In outline: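 Uninfected CEM cultures given serial compound dilutions (DMSO, 1:200 final dilution). Incubated 6 days at 37 °C, 5% CO2, then read by XTT formazan. IC50 is the molar concentration causing 50% inhibition of cell growth.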
On the technique in general: Formazan colour is commonly taken as a measure of viable cells.

Another data set has as its system Vero. In words: Cytotoxicity against african green monkey Vero cells assessed as loss of monolayer present around the plaques. Conditions: Chlorocebus sabaeus. It counts as cell-based. The gist of the method:
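Vero monolayers in serial-dilution trays with HSV-1, run in triplicate, 6 h at 37 °C, 5% CO2. Cells fixed with 3.7% formaldehyde and examined visually. IC50 is the concentration giving about 50% loss of the monolayer around HSV-1 plaques.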

Data set [11] is described as follows: Therapeutic index, ratio of IC50 for human CEM cells to EC50 for HIV1. It counts as cell-based, CCRF-CEM. To be noted: read-out: Ratio IC50/EC50. In outline: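 CEM T4 lymphocytes, with or without HIV-1, were incubated with serially diluted compounds (DMSO solution diluted 1:100 in medium; 1:200 final dilution after cells and virus were added) at 37 °C in 5% CO2 for 6 days. Controls were untreated and AZT-treated. Read-out was XTT formazan, measured spectrophotometrically plus microscopy. EC50 is 50% protection from cytopathic effect; IC50 is 50% growth inhibition in uninfected cultures.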

Another data set relates to Human alphaherpesvirus 1. In words: Antiviral activity against HSV1 infected in african green monkey Vero cells after 6 hrs by plaque reduction assay. It counts as functional. Set-up: scale not given: the % may be the effect or the level left. In outline:
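Modified plaque reduction in 96-well trays with no thickening overlay. Compounds dissolved in DMSO and diluted into medium, then serially diluted and added in triplicate to confluent Vero monolayers. Titred HSV-1 added in medium with 10% calf serum. Incubated 6 h at 37 °C, 5% CO2. Cells fixed with 3.7% formaldehyde and examined visually. The end-point concentration was taken from the dilution series.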

The values below come from ChEMBL document CHEMBL1240504, “Synthesis of substituted thieno[2,3-d]pyrimidine-2,4-dithiones and their S-glycoside analogues as potential antiviral and antibacterial agents” (Eur J Med Chem, 2010).

≈ marks a conversion by molar mass, not a printed value.

A word on the MIC: it is the least concentration at which growth counts as inhibited. With `CC(=O)OC[C@H]1O[C@@H](Sc2nc3sc4c(c3c(=S)[nH]2)CCCCC4)[C@H](OC(C)=O)[C@@H](OC(C)=O)[C@@H]1OC(C)=O`, the zone of inhibition is more than 2 mm in the data set on Pseudomonas putida [1]; more than 3 mm with Pseudomonas putida [5]; more than 2 mm in the data set with Escherichia coli [7]; more than 2 mm with Staphylococcus aureus [8]; more than 2 mm in the data set with Escherichia coli [9]. Besides, the MIC with Staphylococcus aureus [2] was more than 128 µg/mL; against Pseudomonas putida [4], 128 µg/mL (≈ 214 µM); in the data set on Escherichia coli [6] it was more than 128 µg/mL. Moreover, the zone of inhibition at 64000 µg/mL in the data set with Staphylococcus aureus [3] was more than 2 mm.
`OC[C@H]1O[C@@H](Sc2nc3sc4c(c3c(=S)[nH]2)CCCCC4)[C@H](O)[C@@H](O)[C@@H]1O`: the zone of inhibition in the data set with Pseudomonas putida [1], in the data set with Pseudomonas putida [5], with Escherichia coli [7], in the data set on Staphylococcus aureus [8] and with Escherichia coli [9] was less than 1 mm in each case. In addition, the MIC against Staphylococcus aureus [2], in the data set with Pseudomonas putida [4] and against Escherichia coli [6] was more than 128 µg/mL throughout. Further, the zone of inhibition at 64000 µg/mL in the data set with Staphylococcus aureus [3] is less than 1 mm.
For orientation: EC50 means the midpoint of the concentration-response curve. By IC50 is commonly meant the midpoint of a concentration-inhibition curve. For the molecule `CC(=O)c1nn(-c2ccc(Cl)cc2)c2nc3sc4c(c3c(=S)n12)CCCC4`, in data set [10], the EC50 is more than 100000 nM. For the same molecule, the IC50 with CCRF-CEM was more than 100000 nM; in the data set with Vero it was 90 nM. In data set [11], the selectivity ratio was more than 1. The Activity with Human alphaherpesvirus 1 came out at 0%.
`CC(=O)c1nn(-c2ccc(Cl)cc2)c2nc3sc4c(c3c(=S)n12)CCCCC4`: the EC50 in [10] is more than 100000 nM. Also, the values for the IC50 in the data set on CCRF-CEM and in the data set with Vero were more than 100000 nM and 70 nM, respectively. For the same molecule, the selectivity ratio in data set [11] was more than 1. In the data set on Human alphaherpesvirus 1, this molecule yielded an Activity of 0%.
Turning to `CC(=O)OC[C@H]1O[C@@H](Sc2nc3sc4c(c3c(=S)[nH]2)CCCC4)[C@@H](OC(C)=O)[C@@H]1OC(C)=O`, the zone of inhibition with Pseudomonas putida [1] was less than 1 mm; in the data set on Pseudomonas putida [5], more than 3 mm; in the data set with Escherichia coli [7] it was more than 3 mm; with Staphylococcus aureus [8], more than 3 mm; with Escherichia coli [9] it was more than 3 mm. For the same molecule, the MIC was 64 µg/mL (≈ 125 µM) against Staphylococcus aureus [2], 128 µg/mL (≈ 250 µM) in the data set on Pseudomonas putida [4] and 64 µg/mL (≈ 125 µM) in the data set on Escherichia coli [6]. In the data set on Staphylococcus aureus [3], the zone of inhibition at 64000 µg/mL is more than 3 mm. For the same molecule, in data set [10], the concentration for a half-maximal effect (EC50) was more than 100000 nM. The IC50 in the data set with CCRF-CEM was more than 100000 nM; in the data set on Vero it was 1390 nM. The selectivity ratio in [11] was more than 1. The same molecule yielded an Activity in the data set on Human alphaherpesvirus 1 of 0%.
Regarding `CC(=O)OC[C@H]1O[C@@H](Sc2nc3sc4c(c3c(=S)[nH]2)CCCCC4)[C@@H](OC(C)=O)[C@@H]1OC(C)=O`, the zone of inhibition in the data set with Pseudomonas putida [1], with Pseudomonas putida [5], in the data set with Escherichia coli [7], in the data set on Staphylococcus aureus [8] and in the data set on Escherichia coli [9] was less than 1 mm in each case. The MIC against Staphylococcus aureus [2], against Pseudomonas putida [4] and in the data set with Escherichia coli [6] was more than 128 µg/mL each time. Moreover, in the data set on Staphylococcus aureus [3], the zone of inhibition at 64000 µg/mL was less than 1 mm. Besides, the EC50 in data set [10] was more than 100000 nM. Also, the IC50 is more than 100000 nM in the data set on CCRF-CEM and 1150 nM in the data set on Vero. Besides, the selectivity ratio in data set [11] is more than 1. The molecule also yielded an Activity in the data set on Human alphaherpesvirus 1 of 0%.
With `CC1(C)S[C@@H]2[C@H](NC(=O)[C@H](N)c3ccccc3)C(=O)N2[C@H]1C(=O)O` [AMPICILLIN], the zone of inhibition in the data set on Pseudomonas putida [1] is 0 mm; in the data set with Pseudomonas putida [5], 0 mm; in the data set with Escherichia coli [7] it was more than 5 mm; with Staphylococcus aureus [8], more than 5 mm; with Escherichia coli [9], more than 5 mm. The zone of inhibition at 64000 µg/mL in the data set on Staphylococcus aureus [3] was more than 5 mm. The MIC with Pseudomonas putida [4] was more than 256 µg/mL; with Escherichia coli [6] it was 16 µg/mL (≈ 45.8 µM).
In turn, `Cc1cn([C@H]2C[C@H](N=[N+]=[N-])[C@@H](CO)O2)c(=O)[nH]c1=O` [ZIDOVUDINE] displayed an IC50 in the data set on CCRF-CEM of 700 nM.
